# Experimental data pooled from the literature.
# Protocols differ between the studies behind these lines. pKd: −log10 of the molar value.
SMILES,target,effect on,method,pH,notes,pKd
O=C1Nc2ccccc2C1=O,"Parkinson disease protein 7 (PARK7, Homo sapiens, UniProt Q99497)",binding,SPR,,,5.70
O=C(O)c1cc(O)c2c(c1)C(=O)c1cccc(O)c1C2=O,"Oxysterols receptor LXR-alpha (NR1H3, Homo sapiens, UniProt Q13133)",binding,SPR,,,4.33
NS(=O)(=O)c1ccc(C(F)(F)F)cc1,"Carbonic anhydrase 2 (CA2, Homo sapiens, UniProt P00918)",binding,ITC,,,~7.15
Cc1cnc(-c2ccc(-c3ccc(NC(=O)Nc4c(F)cc(F)cc4F)cc3F)c3c2C(=O)NC3)[nH]1,"Dual specificity mitogen-activated protein kinase kinase 6 (MAP2K6, Homo sapiens, UniProt P52564)",binding,competition with immobilised ligand,,,7.92
FC(F)(F)c1n[nH]cc1-c1nc2ccc3[nH]ncc3c2c2c1CCCC2,"Tyrosine-protein kinase ABL1, non-phosphorylated (ABL1, Homo sapiens, UniProt P00519)",binding,competition with immobilised ligand,,,5.24
CC#CC(=O)N1CC[C@@H](n2cc(-c3ccc(Oc4c(F)cccc4F)cc3)c3c(N)n[nH]c(=O)c32)C1,"Tyrosine-protein kinase ITK/TSK (ITK, Homo sapiens, UniProt Q08881)",binding,competition with immobilised ligand,,,< 5.52
NS(=O)(=O)C(F)(F)F,"Carbonic anhydrase 1 (CA1, Homo sapiens, UniProt P00915)",binding,ITC,pH 6,,6.79
COc1cc2c(Oc3ccc4[nH]c(C)cc4c3F)ccnc2cc1OCC1(N)CC1,"AMP-activated protein kinase (AMPK) alpha-1/beta-1/gamma-1 (PRKAG1/PRKAA1/PRKAB1, Homo sapiens, UniProt P54619+Q13131+Q9Y478)",binding,SPR,,,4.63
Cc1cc2nc3c(=O)[nH]c(=O)nc-3n(C[C@H](O)[C@H](O)[C@H](O)COP(=O)(O)OP(=O)(O)OC[C@H]3O[C@@H](n4cnc5c(N)ncnc54)[C@H](O)[C@@H]3O)c2cc1C,"CPEB4 (Homo sapiens, UniProt Q17RY0)",binding,,,lysate,8.30
Cc1cc(Nc2cc3ncccc3c(N[C@@H]3C[C@H]4CC[C@@H](C3)N4CCC#N)n2)n[nH]1,"STE20-like serine/threonine-protein kinase (SLK, Homo sapiens, UniProt Q9H2G2)",binding,competition with immobilised ligand,,,6.96
CCCN1CCN(c2ccc(-c3cncc(Cl)c3N3CCC4(CCNC4=O)CC3)cc2)CC1,"Nicotinamide phosphoribosyltransferase (NAMPT, Homo sapiens, UniProt P43490)",cell-free assay,,,lysate,5.19
